Screening results deposited in PubChem BioAssay by several laboratories.
The entries come from a sample that favours hits as a whole.
HUVEC inhibit: inhibitors of HUVEC proliferation, primary screen, cell-based, 384-well; CellTiter-Glo luminescence, 72 h; hits give low values; viability, % at 10 µM (by protocol); 86,000 tested, 1.1% active; AID 648, 2007;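 active = viability at or below 30%; inactive = viability above 30%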;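 also: 100% = median luminescence of DMSO-only cell control wells on each plate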
Pyk2 oligo antag: antagonists of Pyk2 self-association, primary screen, Q293 cells, FERM NanoBiT luminescence, HTS; AID 1347419, 2020; z-score (the deposit names both 25 µM and 10 µM); hits give low values; 99,000 tested, 0.83% active;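 active = Z-score of -3 or lower, scaled per plate to the spread of control and sample wells; inactive = z-score above -3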;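 also: negative z-score means lost luminescence so less FERM oligomerization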
Target sequence (Q14289 whole entry, looked up): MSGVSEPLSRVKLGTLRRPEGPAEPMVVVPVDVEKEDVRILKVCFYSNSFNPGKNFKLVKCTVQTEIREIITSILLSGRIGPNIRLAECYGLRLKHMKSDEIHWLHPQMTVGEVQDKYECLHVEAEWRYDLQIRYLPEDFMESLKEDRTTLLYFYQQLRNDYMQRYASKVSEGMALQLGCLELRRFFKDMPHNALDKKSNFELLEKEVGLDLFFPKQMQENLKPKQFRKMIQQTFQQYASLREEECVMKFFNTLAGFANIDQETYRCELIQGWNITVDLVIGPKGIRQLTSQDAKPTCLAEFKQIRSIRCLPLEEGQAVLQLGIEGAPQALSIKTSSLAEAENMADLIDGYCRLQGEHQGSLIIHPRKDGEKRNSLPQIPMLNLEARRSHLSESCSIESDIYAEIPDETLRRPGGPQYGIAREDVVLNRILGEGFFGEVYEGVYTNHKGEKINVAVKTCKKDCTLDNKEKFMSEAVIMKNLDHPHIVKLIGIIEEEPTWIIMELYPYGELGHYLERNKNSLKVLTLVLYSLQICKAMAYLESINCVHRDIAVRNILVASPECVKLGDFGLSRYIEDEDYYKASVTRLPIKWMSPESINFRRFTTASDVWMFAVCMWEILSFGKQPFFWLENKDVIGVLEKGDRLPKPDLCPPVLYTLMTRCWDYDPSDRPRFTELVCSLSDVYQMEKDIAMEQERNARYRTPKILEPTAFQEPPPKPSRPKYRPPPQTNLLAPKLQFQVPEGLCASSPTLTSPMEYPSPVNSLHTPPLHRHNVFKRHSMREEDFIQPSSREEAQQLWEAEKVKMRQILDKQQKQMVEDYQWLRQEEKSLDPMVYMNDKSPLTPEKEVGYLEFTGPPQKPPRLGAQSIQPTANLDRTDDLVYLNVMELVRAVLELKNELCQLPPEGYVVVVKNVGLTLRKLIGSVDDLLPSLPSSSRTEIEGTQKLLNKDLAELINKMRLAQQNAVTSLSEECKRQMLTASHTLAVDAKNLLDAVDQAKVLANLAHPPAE
H69AR inhibit: proliferation blockers of H69AR lung cancer cells, primary screen, cell-based, human, 86K library | H69AR lung tumor viability, ATP luminescence, 72 h; hits give low values | viability, % at 10 µM | 85,000 tested, 6% active | AID 598, 2007;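 active = viability at or below 40%; inactive = viability above 40%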;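 also: multidrug resistant small cell line overexpressing MRP-1 efflux transporter; 100% = mean luminescence of untreated control wells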
Lung fibro prol: antiproliferative effect on LL 47 fibroblasts – human, LL 47 cells, CellTiter-Glo luminescence, primary screen | 85,000 tested, 1.1% active | LL 47 human lung fibroblast viability, ATP luminescence; hits give low values | AID 719, 2007 | viability, % at 10 µM;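 active = viability at or below 50% in the single dose screen; inactive = viability above 50%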;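 also: compound exposure lasted 72 h before the ATP readout; 100% = median luminescence of untreated cell-only wells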
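Test system: LL 47 human lung fibroblasts / Incubation: 72 h compound exposure at 37 °C after overnight plating / Technique: luminescent ATP detection, CellTiter-Glo / Compound dosing: 0.1% DMSO in all compound wells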
HCT116 bCat-KO: primary screen for growth suppressors in beta-catenin knockout HCT116 cells (colon tumor, human). 140,000 tested, 1.5% active. viability, % at 10 µM. HCT116 beta-catenin knockout viability, CellTiter-Glo, 60 h; hits give low values;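 active = viability at or under a set limit, the compound median less 4 SD, cut at about 6% in these data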;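 also: 0% = Hyamine 1622 control at 20 µM and 100% = untreated cell control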
HCT116 PTEN-null: growth suppression of PTEN-null HCT116, primary screen, cell-based, CellTiter-Glo; HCT116 PTEN-null viability, 60 h; hits give low values; 140,000 tested, 1.2% active; viability, % at 10 µM; AID 827, 2007;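 active = viability at or below a set limit, 4 SD under the median of all tested compounds, cut at about 3.7% in these data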;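 also: PTEN knockout HCT116 line with beta catenin targeted HCT116 as companion control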
Numbers without * were called inactive; · = no result shown.

SMILES | HUVEC inhibit | Pyk2 oligo antag | H69AR inhibit | Lung fibro prol | HCT116 bCat-KO | HCT116 PTEN-null
CCOC(=O)c1cccc(NC(=O)c2cncc(Br)c2)c1 | · | · | · | · | 95.6 | 94.7
c1ccc(CCc2ccccc2-c2nc(-c3ccccn3)no2)cc1 | 105.6 | -2 | 33.9* | 92.8 | 83.0 | 82.9
Cc1cc(C)n(C(=O)C2CCCN2S(=O)(=O)c2ccc(Cl)cc2)n1 (stereo not given) | 98.2 | · | 89.3 | 103.9 | 95.4 | 92.0
Cc1nc2ccc(S(=O)(=O)NC(C(=O)Nc3nccs3)C(C)C)cc2s1 (stereo not given) | 97.7 | · | 95.3 | 98.2 | 92.5 | 90.5
Cc1ccccc1-n1nnnc1-c1ccccc1 | 87.1 | -0.9 | 109.1 | 85.0 | 96.8 | 102.0
CCCCCCCCCCn1c2c(c(=N)c3c1CCC3)CCC2 | 4.3* | -1.31 | 1.8* | 8.6* | 1.6* | 0.9*
Nc1c(C(=O)NCc2ccco2)c2nc3ccccc3nc2n1CCc1ccccc1F | 79.2 | -2.89 | 26.9* | 94.9 | 76.8 | 71.8
COc1cccc(N2CC(O)=C(c3nc4ccccc4c(=O)[nH]3)C2=N)c1 | 61.7 | -1.27 | 28.9* | 66.3 | 18.0 | 16.7
COc1cc(/C=N/Nc2snc(SC)c2C#N)cc(OC)c1OC | 60.0 | 0.8 | 24.5* | 71.3 | 13.5 | 14.9
S=c1[nH]nc(COc2ccc3c(c2)OCO3)n1-c1ccccc1 | 93.1 | 0.13 | 37.4* | 97.7 | 92.7 | 99.8
COc1ccccc1Cn1c(=O)c2ccccc2n2c(Sc3ncnc4sccc34)nnc12 | 75.0 | -2.12 | 1.4* | 56.4 | 8.7 | 5.1
CCOC(=O)c1cccc(Nc2nc(-c3cccnc3)nc3ccccc23)c1 | · | -3.65* | · | · | 12.8 | 10.1
O=c1oc2ccccc2cc1-c1nnc(NCc2ccco2)s1 | 71.1 | 0.99 | 32.2* | 91.0 | 58.1 | 35.1
CC(=O)C(Sc1ncnc2c1nnn2-c1ccc(F)cc1)C(=O)N(C)C (stereo not given) | 88.7 | · | 11.6* | 107.0 | 98.6 | 98.6
Cc1ccnc(N=Cc2c(O)ccc3oc4c(c23)CCCC4)c1 | · | · | · | · | 90.5 | 82.8
COc1ccc(N2CCN(S(=O)(=O)c3cccc(C(F)(F)F)c3)CC2)cc1 | 105.5 | 0.55 | 99.8 | 97.8 | 100.3 | 99.2
Cc1ccc(C2C(/C=C3/SC(=S)NC3=O)=C(c3cccs3)Oc3ccccc32)cc1 (stereo not given) | 49.1 | -1.61 | 14.4* | 92.2 | 64.2 | 60.0
CC1CCCCC1NC(=O)c1ccc(S(=O)(=O)N2CCCC2)cc1 (stereo not given) | 103.7 | 0.3 | 97.8 | 90.3 | 101.6 | 94.6
CCSc1nnc(NC(=O)C2CCCN(S(=O)(=O)c3cnc[nH]3)C2)s1 (stereo not given) | 89.6 | · | 80.6 | 95.2 | 98.3 | 94.3
Cn1c(=O)c2c(SCC(=O)NCC3CCCO3)nc(-c3cccs3)nc2n(C)c1=O (stereo not given) | 89.4 | · | 28.8* | 95.6 | · | ·
Cc1noc(C)c1CSc1cc(C)c2ccccc2n1 | 96.8 | -1.16 | 22.5* | 89.8 | 92.4 | 79.9
CCOC(=O)c1[nH]c(C)c(C(=O)Nc2cc(OC)ccc2OC)c1C | 55.7 | -1.74 | 27.8* | 59.9 | 17.7 | 19.5
CCOC(=O)C1CCCN(C(=O)Cn2cnc3c2c(=O)n(C)c(=O)n3C)C1 (stereo not given) | 100.0 | 0.3 | 89.0 | 104.6 | 99.4 | 91.8
COc1ccc(/C=C/C(=O)c2ccccc2O)cc1 | · | · | · | · | 64.8 | 72.4
COc1ccc(Nc2oc(COc3ccc(OC)cc3)nc2C#N)cc1 | 84.9 | -0.87 | 73.4 | 100.6 | 71.4 | 88.4
SMILES | HUVEC inhibit | Pyk2 oligo antag | H69AR inhibit | Lung fibro prol | HCT116 bCat-KO | HCT116 PTEN-null
CC(=O)Nc1cccc(OCc2ccc(S(=O)(=O)Cc3ccccc3)cc2)c1 | · | · | · | · | 82.3 | 85.9
O=C1Nc2ccccc2/C1=N/c1sc2c(c1C(=O)NCCc1ccccc1)CCCC2 | · | 0.52 | · | · | 93.9 | 82.9
CCC1CCCCN1S(=O)(=O)c1ccc(C(=O)Nc2nnc(-c3cccs3)o2)cc1 (stereo not given) | 64.5 | -2.86 | 20.5* | 71.3 | 13.2 | 10.8
O=c1oc2ccccc2c2c1C(c1ccc(Cl)cc1)Nc1ccc3ccccc3c1-2 (stereo not given) | · | -2.26 | · | · | 73.1 | 75.9
Cc1nc(-n2ncc(C#N)c2N)c2c3c(sc2n1)CCC3 | 65.5 | 1.3 | 79.9 | 96.2 | 84.0 | 2.0*
COc1ccccc1N1CCN(Cc2nc(N)nc(Nc3ccc(C)cc3)n2)CC1 | 85.7 | 0.05 | 3.0* | 90.7 | 60.6 | 51.7
CNC(=O)c1nc(C)n(-c2cc(Cl)ccc2Cl)n1 | · | 0.02 | · | · | 86.6 | 89.9
Cc1c(NC2=C(Cl)C(=O)N(c3ccccc3Cl)C2=O)c(=O)n(-c2ccccc2)n1C | · | · | · | · | 91.1 | 90.5
COc1ccccc1N1C(=O)c2ccccc2NC1c1ccncc1 (stereo not given) | 94.5 | -1.39 | 100.8 | 99.8 | 89.6 | 87.7
O=C(CS(=O)c1ccc(C(F)(F)F)cc1[N+](=O)[O-])Oc1ccccc1 (stereo not given) | 24.5* | -0.18 | 3.1* | 44.4* | 90.5 | 84.2
CCN1/C(=C/c2ccc3ccccc3[n+]2CC)C=Cc2ccccc21 | 44.6 | -1.77 | 2.2* | 17.9* | 1.8* | 1.5*
CCOC(=O)c1[nH]c2c(c1C)C(=O)CC(c1ccco1)C2 (stereo not given) | 39.8 | · | 41.3 | 58.8 | 9.6 | 11.8
CCOC(=O)c1cc(-c2ccccc2)sc1NC(=O)C(C)OC(=O)c1cccnc1Cl (stereo not given) | · | · | · | · | 60.6 | 61.9
N#CC(c1ccccc1)N(CCCCl)C(=O)c1ccc(Br)cc1 (stereo not given) | · | · | · | · | 76.8 | 77.9
O=C(COc1ccccc1)Nc1cccc(-c2nnc(-c3ccccc3)o2)c1 | 54.5 | -0.87 | 85.5 | 102.3 | · | ·
COc1ccc(Nc2oc(COc3ccccc3F)nc2C#N)cc1 | 86.9 | · | 5.4* | 92.8 | 56.9 | 54.6
CCC(C(=O)Nc1ccccc1OC)n1c(C(=O)OC)cc2ccsc21 (stereo not given) | 95.3 | -1.74 | 61.7 | 94.1 | 81.7 | 72.8
COc1ccc(COc2cc(-c3cccc(OC)c3)nc3ccc(NC(=O)C(C)C)cc23)cc1 | · | · | · | · | 21.1 | 24.8
O=C(NCCCn1ccnc1)c1cc2nc(-c3ccc(Br)cc3)cc(C(F)(F)F)n2n1 | 56.7 | -0.27 | 4.2* | 93.6 | 75.1 | 70.6
O=C1C(Cl)=C(Nc2ccccc2O)C(=O)N1c1ccccc1 | 90.9 | -0.57 | 39.4* | 103.9 | 83.3 | 77.7
Cc1nn(C)c(N)c1C(O)(c1nccn1C)C(F)(F)F (stereo not given) | 104.7 | 0.86 | 101.5 | 107.0 | 81.4 | 88.5
CC(C)(C)c1ccc(CN2C3=NCCCN3c3ccccc32)cc1 | 61.4 | 0.05 | 14.6* | 76.3 | 3.9* | 2.9*
COc1cc(/C=N/N=C(/N)c2nonc2N)cc(Br)c1OCc1cccc(C)c1 | 29.6* | -0.29 | 73.8 | 80.8 | 73.9 | 74.8
COC(=O)CSC1=C(C#N)C(=O)NC(c2ccccc2)S1 (stereo not given) | 28.1* | 0.49 | 1.3* | 7.4* | 90.6 | 95.0
COc1ccc(/C=C/C(=O)Nc2ccc(OC)nc2)cc1 | · | · | · | · | 70.0 | 76.7
CN(C(=O)COc1ccccc1C(=O)NCCOc1ccccc1)c1ccccc1 | · | · | · | · | 3.5* | 3.5*
O=c1[nH]c2cc3c(cc2cc1C(c1nnnn1C1CCCCC1)N1CCSCC1)OCCO3 (stereo not given) | 86.2 | 0.51 | 2.0* | 27.9* | 82.8 | 85.1
O=[N+]([O-])c1cc(-c2nc(-c3ccncc3)no2)ccc1Cl | · | · | · | · | 2.8* | 2.3*
CCC1Oc2ccc(C)cc2N(CC(=O)N(Cc2ccc(C)o2)C2CC(C)(C)NC(C)(C)C2)C1=O (stereo not given) | 73.2 | 0.41 | 32.5* | 83.5 | 21.2 | 11.9
